Experimental data: ChEMBL document CHEMBL1156597, “Structure-activity relationship of kahalalide F synthetic analogues” (J Med Chem, 2008)

Experiments:
[1] = Cytotoxicity against human IGROV cells after 48 hrs by SRB assay; format: functional; settings: for CC50: read-out: LC50 (the source's name)
Method in brief: (§1)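 Cells grown in RPMI 1640 with 10% FBS and penicillin/streptomycin at 37 °C and 5% CO₂, trypsinized, then seeded at 5 × 10³/well. After 18 h drug-free attachment, samples in DMSO/EtOH/PBS (0.5:0.5:99) were added for 48 h continuous exposure. Cells were fixed with cold TCA (1 h, 4 °C) and stained with SRB (10 min). Tris-solubilized stain read at 490 nm. Triplicate wells, mean ± SD; GI₅₀ derived.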

DU-145 = assay: Cytotoxicity against human DU145 cells after 48 hrs by SRB assay; format: functional, cell-based; settings: Homo sapiens, DU-145, 48 h; for CC50: read-out: LC50 (the source's name); method in brief: as §1
[2] = Cytotoxicity against human HeLa-APL cells after 48 hrs by SRB assay; format: functional; method in brief: as §1
PANC-1 = assay: Cytotoxicity against human PANC1 cells after 48 hrs by SRB assay; format: functional; settings: PANC-1, 48 h; for CC50: read-out: LC50 (the source's name); method in brief: as §1
SK-MEL-28 = assay: Cytotoxicity against human SK-MEL-28 cells after 48 hrs by SRB assay; format: functional, cell-based; settings: Homo sapiens, SK-MEL-28, 48 h; for CC50: read-out: LC50 (the source's name); method in brief: as §1
LoVo [3] = assay: Cytotoxicity against human doxorubicin resistant LoVo cells after 48 hrs by SRB assay; format: functional; settings: for CC50: read-out: LC50 (the source's name); method in brief: as §1
HeLa = assay: Cytotoxicity against human HeLa cells after 48 hrs by SRB assay; format: functional; settings: for CC50: read-out: LC50 (the source's name); method in brief: as §1
SK-BR-3 = assay: Cytotoxicity against human SKBR3 cells after 48 hrs by SRB assay; format: functional; settings: SK-BR-3, 48 h; for CC50: read-out: LC50 (the source's name); method in brief: as §1
[4] = Cytotoxicity against human IGROV-ET cells after 48 hrs by SRB assay; format: functional; settings: for CC50: read-out: LC50 (the source's name); method in brief: as §1
HT-29 = assay: Cytotoxicity against human HT29 cells after 48 hrs by SRB assay; format: functional, cell-based; settings: Homo sapiens, HT-29, 48 h; for CC50: read-out: LC50 (the source's name); method in brief: as §1
LNCaP = assay: Cytotoxicity against human LNcaP cells after 48 hrs by SRB assay; format: functional; settings: for CC50: read-out: LC50 (the source's name); method in brief: as §1
LoVo [5] = assay: Cytotoxicity against human LoVo cells after 48 hrs by SRB assay; format: functional; settings: for CC50: read-out: LC50 (the source's name)
A549 = assay: Cytotoxicity against human A549 cells after 48 hrs by SRB assay; format: functional, cell-based; settings: Homo sapiens, A549, 48 h; method in brief: as §1
K562 = assay: Cytotoxicity against human K562 cells after 48 hrs by SRB assay; format: functional; settings: K562, 48 h; for CC50: read-out: LC50 (the source's name); method in brief: as §1

Compound	GI50 [1] [nM]	GI50 ([1]; read-out: GI50) [nM]	CC50 [1] [nM]	GI50 (DU-145; read-out: GI50) [nM]	CC50 (DU-145) [nM]	LC50 (concentration giving 50% net cell kill) [2] [nM]	GI50 (PANC-1) [nM]	TGI (PANC-1) [nM]	CC50 (PANC-1) [nM]	GI50 (SK-MEL-28; read-out: GI50) [nM]	CC50 (SK-MEL-28) [nM]	CC50 (LoVo [3]) [nM]	CC50 (HeLa) [nM]	GI50 (SK-BR-3; read-out: GI50) [nM]	CC50 (SK-BR-3) [nM]	GI50 ([4]; read-out: GI50) [nM]	CC50 [4] [nM]	CC50 (HT-29) [nM]	GI50 (LoVo [5]) [nM]	TGI (LoVo [5]) [nM]	also measured
C/C=C1\NC(=O)[C@H](Cc2ccc(I)cc2)NC(=O)[C@@H](C(C)C)NC(=O)[C@@H]([C@H](C)CC)NC(=O)[C@H](NC(=O)[C@H](NC(=O)[C@H](CCCN)NC(=O)[C@H]2CCCN2C(=O)[C@H](NC(=O)[C@@H](NC(=O)[C@@H](NC(=O)[C@H](NC(=O)CC[C@@H](C)CC)C(C)C)[C@@H](C)O)C(C)C)C(C)C)[C@H](C)CC)[C@H](C)OC(=O)[C@H](C(C)C)NC1=O	394	670	179	148	117	605	1200	1300	1410	160	354	225	156	305	327	1190	776	423	365	361	GI50 (DU-145): 131 nM; GI50 [2]: 313 nM; TGI [2]: 416 nM; GI50 (SK-MEL-28): 202 nM; GI50 (LoVo [3]): 134 nM; TGI (LoVo [3]): 183 nM; TGI (SK-BR-3): 315 nM; GI50 [4]: 955 nM; GI50 (HT-29): 396 nM; TGI (HT-29): 407 nM; GI50 (LNCaP): 345 nM; TGI (LNCaP): 512 nM; CC50 (LNCaP): 686 nM; CC50 (LoVo [5]): 358 nM; GI50 (A549): 203 nM; LC50 (A549): 181 nM; GI50 (A549; read-out: GI50): 226 nM
C/C=C1\NC(=O)[C@H](Cc2ccc([N+](=O)[O-])cc2)NC(=O)[C@@H](C(C)C)NC(=O)[C@@H]([C@H](C)CC)NC(=O)[C@H](NC(=O)[C@H](NC(=O)[C@H](CCCN)NC(=O)[C@H]2CCCN2C(=O)[C@H](NC(=O)[C@@H](NC(=O)[C@@H](NC(=O)[C@H](NC(=O)CC[C@@H](C)CC)C(C)C)[C@@H](C)O)C(C)C)C(C)C)[C@H](C)CC)[C@H](C)OC(=O)[C@H](C(C)C)NC1=O	417	682	197	261	561	783	1290	1430	1580	188	436	209	185	366	451	1050	636	409	317	314	TGI (DU-145): 3640 nM; GI50 [2]: 569 nM; TGI [2]: 700 nM; GI50 (SK-MEL-28): 235 nM; GI50 (LoVo [3]): 90.4 nM; TGI (LoVo [3]): 141 nM; TGI (SK-BR-3): 406 nM; GI50 [4]: 811 nM; GI50 (HT-29): 419 nM; TGI (HT-29): 411 nM; GI50 (LNCaP): 482 nM; TGI (LNCaP): 511 nM; CC50 (LNCaP): 669 nM; CC50 (LoVo [5]): 311 nM; GI50 (A549): 724 nM; LC50 (A549): 891 nM; GI50 (A549; read-out: GI50): 562 nM
C/C=C1\NC(=O)[C@H](Cc2ccc(Cl)c(Cl)c2)NC(=O)[C@@H](C(C)C)NC(=O)[C@@H]([C@H](C)CC)NC(=O)[C@H](NC(=O)[C@H](NC(=O)[C@H](CCCN)NC(=O)[C@H]2CCCN2C(=O)[C@H](NC(=O)[C@@H](NC(=O)[C@@H](NC(=O)[C@H](NC(=O)CC[C@@H](C)CC)C(C)C)[C@@H](C)O)C(C)C)C(C)C)[C@H](C)CC)[C@H](C)OC(=O)[C@H](C(C)C)NC1=O	329	383	567	266	734	1140	2090	1950	1810	587	1210	134	1100	283	1030	246	539	201	426	451	GI50 (DU-145): 370 nM; GI50 [2]: 1020 nM; TGI [2]: 1080 nM; GI50 (SK-MEL-28): 852 nM; CC50 (K562): 1850 nM; GI50 (LoVo [3]): 299 nM; TGI (LoVo [3]): 248 nM; GI50 (HeLa): 493 nM; TGI (HeLa): 813 nM; TGI (SK-BR-3): 368 nM; GI50 [4]: 379 nM; CC50 (LoVo [5]): 319 nM; GI50 (A549): 206 nM; LC50 (A549): 6270 nM; GI50 (A549; read-out: GI50): 110 nM
C/C=C1\NC(=O)[C@H](Cc2ccc(F)c(F)c2)NC(=O)[C@@H](C(C)C)NC(=O)[C@@H]([C@H](C)CC)NC(=O)[C@H](NC(=O)[C@H](NC(=O)[C@H](CCCN)NC(=O)[C@H]2CCCN2C(=O)[C@H](NC(=O)[C@@H](NC(=O)[C@@H](NC(=O)[C@H](NC(=O)CCCC(C)C)C(C)C)[C@@H](C)O)C(C)C)C(C)C)[C@H](C)CC)[C@H](C)OC(=O)[C@H](C(C)C)NC1=O	86.8	37.9	156	43	243	271	575	979	1650	128	323	52.8	466	30	134	47	515	90.4	12.8	21.2	GI50 (DU-145): 131 nM; GI50 [2]: 155 nM; TGI [2]: 166 nM; GI50 (SK-MEL-28): 203 nM; GI50 (K562): 732 nM; TGI (K562): 1090 nM; CC50 (K562): 1610 nM; GI50 (LoVo [3]): 18.4 nM; TGI (LoVo [3]): 20.5 nM; GI50 (HeLa): 98.1 nM; TGI (HeLa): 177 nM; GI50 (SK-BR-3): 31.9 nM; TGI [4]: 76.7 nM; GI50 (HT-29): 30.4 nM; TGI (HT-29): 28.7 nM; CC50 (LoVo [5]): 25.9 nM; GI50 (A549): 293 nM; LC50 (A549): 968 nM; GI50 (A549; read-out: GI50): 137 nM
C/C=C1\NC(=O)[C@H](Cc2ccccc2)NC(=O)[C@@H](C(C)C)NC(=O)[C@@H]([C@H](C)CC)NC(=O)[C@H](NC(=O)[C@H](NC(=O)[C@H](CCCN)NC(=O)[C@H]2CCCN2C(=O)[C@H](NC(=O)[C@@H](NC(=O)[C@H](CCC(N)=O)NC(=O)[C@H](NC(=O)CCCC(C)C)C(C)C)C(C)C)C(C)C)[C@H](C)CC)[C@H](C)OC(=O)[C@H](C(C)C)NC1=O	406	357	456	913	913	955	1740	1740	1740	1170	1170	348	946	151	300	477	561	436	258	325	GI50 (DU-145): 913 nM; TGI (SK-MEL-28): 1170 nM; GI50 (K562): 1900 nM; TGI (K562): 1900 nM; CC50 (K562): 1900 nM; TGI (SK-BR-3): 173 nM; GI50 [4]: 575 nM; GI50 (HT-29): 448 nM; TGI (HT-29): 455 nM; CC50 (LoVo [5]): 357 nM; LC50 (A549): 1140 nM; TGI (A549): 1140 nM; GI50 (A549; read-out: GI50): 1140 nM
C/C=C1\NC(=O)[C@H](Cc2ccc(-c3ccccc3)cc2)NC(=O)[C@@H](C(C)C)NC(=O)[C@@H]([C@H](C)CC)NC(=O)[C@H](NC(=O)[C@H](NC(=O)[C@H](CCCN)NC(=O)[C@H]2CCCN2C(=O)[C@H](NC(=O)[C@@H](NC(=O)[C@@H](NC(=O)[C@H](NC(=O)CCCC(C)C)C(C)C)[C@@H](C)O)C(C)C)C(C)C)[C@H](C)CC)[C@H](C)OC(=O)[C@H](C(C)C)NC1=O	159	253	564	166	129	1120	1240	1330	1400	190	644	284	812	68.9	968	134	536	516	184	268	GI50 (DU-145): 146 nM; GI50 [2]: 482 nM; TGI [2]: 762 nM; GI50 (SK-MEL-28): 214 nM; CC50 (K562): 1420 nM; GI50 (LoVo [3]): 177 nM; TGI (LoVo [3]): 239 nM; GI50 (HeLa): 220 nM; TGI (HeLa): 372 nM; TGI (SK-BR-3): 183 nM; GI50 [4]: 230 nM; GI50 (HT-29): 214 nM; TGI (HT-29): 187 nM; CC50 (LoVo [5]): 317 nM; LC50 (A549): 947 nM; TGI (A549): 56.6 nM; GI50 (A549; read-out: GI50): 52.1 nM
